# Reference: ChEMBL document CHEMBL1782031, “Urea/thiourea derivatives of quinazolinone-lysine conjugates: synthesis and structure-activity relationships of a new series of antimicrobials” (2011)
# Experiments:
# Assay type in all cases: functional
# Details in all cases: read-out: DIZ
# Pseudomonas fluorescens = test: Antibacterial activity against Pseudomonas fluorescens at 10 ug/disc after 24 hrs by disc diffusion method
# In short: (§1)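 Disc diffusion assay. Discs were held at 4 °C for 2 h so the compounds could diffuse, then incubated at 28 °C. Inhibition zone diameters were measured in mm after 24 h. Each compound was tested in triplicate.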
# Escherichia coli = test: Antibacterial activity against Escherichia coli at 10 ug/disc after 24 hrs by disc diffusion method; in short: as §1
# Bacillus subtilis = test: Antibacterial activity against Bacillus subtilis at 10 ug/disc after 24 hrs by disc diffusion method; in short: as §1
# [1] = Antibacterial activity against Xanthomonas campestris pvs. at 10 ug/disc after 24 hrs by disc diffusion method; in short: as §1
# Xanthomonas oryzae = test: Antibacterial activity against Xanthomonas oryzae at 10 ug/disc after 24 hrs by disc diffusion method
SMILES,zone of inhibition at 10 µg/disc (Pseudomonas fluorescens),zone of inhibition at 10 µg/disc (Escherichia coli),zone of inhibition at 10 µg/disc (Bacillus subtilis),zone of inhibition at 10 µg/disc [1],zone of inhibition at 10 µg/disc (Xanthomonas oryzae)
COC(=O)[C@H](CCCCNS(C)(=O)=O)NC(=O)CCc1nc2ccccc2c(=O)[nH]1,9 mm,6 mm,8 mm,8 mm,11 mm
COC(=O)[C@H](CCCCNC(=O)Nc1ccc(OC)cc1)NC(=O)CCc1nc2ccccc2c(=O)[nH]1,25 mm,23 mm,22 mm,26 mm,28 mm
O=C(CCc1nc2ccccc2c(=O)[nH]1)N[C@@H](CCCCNC(=O)Nc1cccc(F)c1)C(=O)O,34 mm,35 mm,35 mm,33 mm,34 mm
NCCCC[C@H](NC(=O)CCc1nc2ccccc2c(=O)[nH]1)C(=O)O,10 mm,9 mm,8 mm,10 mm,9 mm
O=C(CCCc1nc2ccccc2c(=O)[nH]1)N[C@@H](CCCCNC(=S)Nc1cccc(F)c1)C(=O)O,32 mm,32 mm,34 mm,33 mm,34 mm
COC(=O)[C@H](CCCCNC(=S)Nc1ccccc1C)NC(=O)CCc1nc2ccccc2c(=O)[nH]1,24 mm,22 mm,23 mm,27 mm,26 mm
CC(C)(C)OC(=O)NCCCC[C@H](NC(=O)CCCc1nc2ccccc2c(=O)[nH]1)C(=O)O,11 mm,10 mm,9 mm,12 mm,11 mm
COC(=O)[C@H](CCCCNC(C)=O)NC(=O)CCCc1nc2ccccc2c(=O)[nH]1,7 mm,9 mm,8 mm,6 mm,8 mm
CC(=O)NCCCC[C@H](NC(=O)CCc1nc2ccccc2c(=O)[nH]1)C(=O)O,13 mm,10 mm,11 mm,12 mm,14 mm
CN(C)[C@@H]1C(O)=C(C(N)=O)C(=O)[C@@]2(O)C(O)=C3C(=O)c4c(O)cccc4[C@@](C)(O)[C@H]3C[C@@H]12 [TETRACYCLINE],,,,19 mm,18 mm
COC(=O)[C@H](CCCCNC(=S)Nc1cccc(F)c1)NC(=O)CCCc1nc2ccccc2c(=O)[nH]1,33 mm,35 mm,34 mm,34 mm,36 mm
COc1ccc(NC(=O)NCCCC[C@H](NC(=O)CCCc2nc3ccccc3c(=O)[nH]2)C(=O)O)cc1,23 mm,24 mm,22 mm,25 mm,26 mm
COC(=O)[C@H](CCCCNC(=S)Nc1ccc(F)cc1C)NC(=O)CCc1nc2ccccc2c(=O)[nH]1,34 mm,32 mm,33 mm,33 mm,34 mm
CC(C)(C)OC(=O)NCCCC[C@H](NC(=O)CCc1nc2ccccc2c(=O)[nH]1)C(=O)O,14 mm,11 mm,10 mm,13 mm,14 mm
COC(=O)[C@H](CCCCNC(C)=O)NC(=O)CCc1nc2ccccc2c(=O)[nH]1,12 mm,10 mm,9 mm,11 mm,12 mm
NCCCC[C@H](NC(=O)CCCc1nc2ccccc2c(=O)[nH]1)C(=O)O,12 mm,10 mm,14 mm,13 mm,12 mm
COC(=O)[C@H](CCCCNC(=S)Nc1cccc(F)c1)NC(=O)CCc1nc2ccccc2c(=O)[nH]1,36 mm,38 mm,36 mm,38 mm,35 mm
COC(=O)[C@H](CCCCNC(=O)Nc1ccc(Cl)cc1)NC(=O)CCc1nc2ccccc2c(=O)[nH]1,29 mm,28 mm,24 mm,28 mm,29 mm
